From PubChem BioAssay
Compounds with a hit are over-represented: about 2.6% of the library has one in this group of screens.
mABHD4 FP = inhibitors of mouse ABHD4; Q8VD66; purified mABHD4, FP-Rh probe fluorescence polarization; actives 0.54% (n = 370,000); inhibition, % at 8.92 µM;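 active = inhibition exceeding the mean over every tested compound plus 3 SD, cut at about 30% in these data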;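 also: 0% = plate median of compound wells and 100% = S159A mutant with DMSO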
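Assay system: mABHD4 protein; medium: HEPES pH 7.0, NaCl, Pluronic buffer; dosing: 8.92 µM, single dose; schedule: 45 min + 60 min at 25 °C; signal: FP readout, ex 525 nm / em 598 nm; read-out: normalized percent inhibition of probe labeling; repeats: single replicate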
SIAE primary = inhibitors of human sialic acid acetylesterase SIAE. Q9HAT2. actives 0.69% (n = 370,000). SIAE FP-Rh probe binding, fluorescence polarization. inhibition, % at 9.66 µM;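 active = inhibition above a cutoff: mean of compounds within the control limits plus 3 SD of those, cut at about 17% in these data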;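 also: 0% = plate median of compound wells and 100% = probe without SIAE protein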
TCR-CD3 inh = inhibitors of human TCR-CD3 interaction; actives 0.37% (n = 360,000); inhibition, % at 9.4 µM; TAMRA-labeled TCR probe fluorescence, biochemical;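 also: recombinant mutant TCR 2C K166C tagged with TAMRA read by polarization; 0% = receptor in buffer alone and 100% = receptor with positive control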
PRMT1 FP inh = blocks human protein arginine methyltransferase 1. actives 1.3% (n = 370,000). Q99873. inhibition, % at 2.79 µM. recombinant PRMT1, activity-based probe fluorescence polarization. AID 652257;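 active = inhibition above about 21% made by adding two undisclosed values, limit read from the data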
HTRA1 inh = blocks human HTRA1 serine peptidase. recombinant HTRA1, FP-rhodamine activity-based probe, fluorescence polarization. inhibition, % at 5.96 µM. actives 0.5% (n = 340,000). AID 504803. Q92743; in the data active = inhibition above about 36%;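 also: 0% = enzyme with DMSO and 100% = wells lacking enzyme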
Target sequence (Q92743 whole entry, looked up): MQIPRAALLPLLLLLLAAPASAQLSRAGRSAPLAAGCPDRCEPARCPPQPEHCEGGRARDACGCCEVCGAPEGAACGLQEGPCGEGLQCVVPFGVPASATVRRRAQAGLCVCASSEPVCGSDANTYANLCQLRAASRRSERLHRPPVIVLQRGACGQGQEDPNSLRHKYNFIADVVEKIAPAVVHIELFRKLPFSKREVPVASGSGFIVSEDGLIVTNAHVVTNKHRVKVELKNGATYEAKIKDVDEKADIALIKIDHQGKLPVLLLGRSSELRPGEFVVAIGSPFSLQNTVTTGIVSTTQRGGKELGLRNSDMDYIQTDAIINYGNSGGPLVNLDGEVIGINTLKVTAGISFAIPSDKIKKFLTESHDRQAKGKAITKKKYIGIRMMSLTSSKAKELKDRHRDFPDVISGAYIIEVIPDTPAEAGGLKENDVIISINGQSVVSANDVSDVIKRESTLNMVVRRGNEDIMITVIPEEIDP
BSA TAMRA ctr = counter-screen for TCR-CD3 interaction inhibitors: BSA probe; shares compounds with TCR-CD3 inh; actives 10% (n = 1,200); TAMRA-labeled BSA probe fluorescence counterscreen; inhibition, % at 9.4 µM; in the data active = inhibition above about 23%;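 also: 0% = buffer low control and 100% = reference high control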
TCR-CD3 conf = TCR-CD3 interaction inhibition, confirmation; shares compounds with TCR-CD3 inh; TAMRA-labeled TCR probe fluorescence binding assay; inhibition, % at 9.4 µM; actives 48% (n = 1,200); AID 652036
Active calls of the source: *; · = no result given. Rule as the data show it, unless noted: active = inhibition above about 19%; inactive = the rest.

SMILES | mABHD4 FP | SIAE primary | TCR-CD3 inh | PRMT1 FP inh | HTRA1 inh | BSA TAMRA ctr | TCR-CD3 conf
COc1cc(OC)cc(C(=O)N/N=C/c2ccc(OC)c(COc3ccc4ccccc4c3)c2)c1 | -83 | -84 | 40* | -2 | -89 | 9 | 35*
COc1ccc(-c2cn3cc(C(=O)NN)ccc3n2)cc1 | 0 | -4 | 21* | -4 | 5 | 0 | -2
Cc1nn(C)c(C(=O)N/N=C/c2ccc(Br)cc2)c1Cl | 13 | -1 | 21* | -1 | -4 | 1 | 3
O=C(COC(=O)c1ccc(OC(F)F)cc1)Nc1cccc(S(=O)(=O)NC2=NCCC2)c1 | 4 | 1 | 40* | -2 | 8 | 3 | -1
Cc1cccc(NC(=O)CSc2nnc(-c3ccccc3)n2N)c1 | 6 | 1 | 24* | -3 | -5 | 2 | 0
CC(CNC(=O)COC(=O)c1ccco1)c1ccccc1 (stereo unspecified) | 2 | -5 | 11 | 1 | 3 | · | ·
Cc1nc(S/C(=C/c2ccc(-c3ccc(C(=O)O)cc3)o2)C(=O)O)n[nH]1 | 22 | -16 | 68* | 8 | 1 | -7 | 51*
Cc1ccc(C(=O)OCC(=O)NNC(=O)COc2ccc(Cl)cc2)c(O)c1 | 2 | -1 | 27* | -1 | 7 | 1 | 12
Cc1ccc2c(c1)c1c3n2CCN(C(=O)C2CC2)C3CCC1 (stereo unspecified) | 7 | 12 | -2 | 1 | 5 | · | ·
C/C(=N\NC(=O)COc1ccccc1-c1ccccc1)c1ccc(O)cc1O | -10 | 7 | 19* | 1 | -33 | -12 | 29*
Cc1cc(S(=O)(=O)Nc2c(NC3CCCCC3)c3ccccc3oc2=O)ccc1F | -3 | 10 | 19* | -1 | -14 | 4 | 3
CCOc1ccc(CN2CCNC(=O)C2CC(=O)NCCc2ccccn2)cc1 (stereo unspecified) | 3 | 0 | -1 | -3 | 4 | · | ·
CN1c2ccsc2/C(=N/NC(=O)c2c(F)cccc2F)CS1(=O)=O | -12 | -4 | -6 | 1 | 6 | · | ·
CCc1n[nH]c(=S)n1/N=C/c1cc(OC)cc([N+](=O)[O-])c1O | 21 | 8 | 44* | 3 | 18 | -14 | 44*
Cn1cnc2c(cnn2C)c1=O | -2 | 4 | 28* | -1 | 5 | 1 | 3
O=C(CSc1nc(O)c(Cc2ccccc2)c(=O)[nH]1)N1CCOCC1 | -6 | 0 | 7 | -3 | 8 | · | ·
CC(OC(=O)c1ccc(NC(=O)CC#N)cc1)C(=O)NC(=O)NC1CCCCC1 (stereo unspecified) | -58 | -35 | 20* | -3 | 10 | -1 | 1
COc1ccc(F)cc1-c1cc(C(=O)NCc2ccc(F)cc2)[nH]n1 | 4 | 1 | 0 | -1 | · | · | ·
O=C(NNC(=O)C1CCN(S(=O)(=O)c2ccc(Cl)cc2)CC1)c1ccccc1O | -1 | 4 | 34* | 4 | 19 | -3 | 31*
COc1ccccc1NC(=O)NNC(=O)c1ccc2ccccc2c1O | 11 | 7 | 36* | -1 | 12 | -12 | 25*
O=C(NCC(c1ccco1)N1CCc2ccccc2C1)c1ccc(F)cc1 (stereo unspecified) | 3 | 5 | 2 | 5 | 2 | · | ·
C=CC[C@]1(O)C(=O)N(c2ccccc2)c2ccccc21 | -3 | 5 | · | 4 | · | · | ·
O=C(c1cccc(Cl)c1)N1CCCc2ccccc21 | -1 | -3 | 28* | -1 | -2 | 28* | 16
COCCn1c(=NC(=O)c2cc(-c3cccs3)nc3ccccc23)sc2cc(S(N)(=O)=O)ccc21 | -113 | -118 | 29* | -2 | -139 | 2 | 21*
O=c1c(CO)cc(CO)cc(CO)c1O | 0 | 6 | 31* | -1 | 11 | -1 | 22*
SMILES | mABHD4 FP | SIAE primary | TCR-CD3 inh | PRMT1 FP inh | HTRA1 inh | BSA TAMRA ctr | TCR-CD3 conf
CCC(Oc1cc(Cl)ccc1Cl)C(=O)N1CCCN(C)CC1 (stereo unspecified) | -8 | -8 | -10 | 6 | -7 | · | ·
O=C(NCC(=O)N(CC1CCCO1)C(C(=O)NC1CCCCC1)c1ccccc1)c1cccs1 (stereo unspecified) | -4 | 6 | 29* | 4 | -6 | 4 | 2
COc1cc(OC)c(N(C)S(=O)(=O)c2cccc(C(=O)Nc3nnc(C4CC4)s3)c2)cc1Cl | -11 | -17 | 21* | -1 | -8 | 7 | 4
c1ccc(C2Nc3cccc4cccc(c34)N2)cc1 | 23 | 10 | -2 | 8 | 5 | · | ·
CCCc1nnc(NC(=O)CS(=O)(=O)c2ccccc2)s1 | -3 | -5 | 30* | 0 | -2 | -1 | 1
Cc1c(NC(=S)N/N=C/c2cc([N+](=O)[O-])ccc2O)c(=O)n(-c2ccccc2)n1C | 27 | 12 | 32* | 4 | 31 | -5 | 31*
O=[N+]([O-])c1ccccc1Nc1nc(-c2cccnc2)cs1 | 6 | 2 | -4 | -2 | 1 | · | ·
CCn1c2ccccc2c2cc(NC(=O)c3ccc([N+](=O)[O-])cc3)ccc21 | -4 | 0 | -4 | 1 | 6 | · | ·
O=C(CSc1nc2ccccc2s1)N/N=C/c1cc([N+](=O)[O-])ccc1O | 19 | 0 | 34* | -1 | 0 | -11 | 31*
CCOc1ccc(NS(=O)(=O)c2ccc(C(=O)NNC(=O)c3ccccc3O)cc2)cc1 | -1 | 9 | 23* | -1 | 22 | -9 | 23*
Cc1cc(=O)oc2cc(OCC(=O)N/N=C/c3cc([N+](=O)[O-])ccc3O)ccc12 | 4 | 8 | 48* | -2 | 4 | -14 | 51*
Nc1c(-c2ccccc2)nc2ncccn12 | 1 | 2 | 6 | 1 | · | · | ·
Cc1cccc(C)c1NC(=O)C(c1ccccc1)n1c(-c2ccccc2)nc2ccccc21 (stereo unspecified) | -10 | -1 | 0 | -1 | · | · | ·
COCCNC(=O)c1cccc(S(=O)(=O)N2CC3(C)CC2CC(C)(C)C3)c1 (stereo unspecified) | 0 | -4 | 4 | -2 | -5 | · | ·
NC(=O)CCC1NC(=S)N(Cc2ccccc2)C1=O (stereo unspecified) | 1 | 3 | 34* | 5 | -1 | 13 | 45*
CC(=O)c1ccc(OC2(C)CCN(Cc3cc4ccccc4[nH]3)C2)cc1 (stereo unspecified) | 6 | 9 | 31* | 5 | · | 2 | 3
COc1cc(Br)cc2cc(C(=O)N3CCN(C(=O)c4ccco4)CC3)c(=O)oc12 | 1 | 7 | 20* | -2 | 6 | 3 | 19*
